In ChEMBL document CHEMBL5058577, “EUbOPEN Chemogenomics Library 2 (Multiplex)” (2022):

System: HEK-293T
Assay: Multiplex assay against HEK293T
Assay type: toxicity, cell-based
Conditions: human
Method in brief: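 Phenotypes for tubulin, mitochondrial mass and membrane permeability are expressed as per cents of healthy-nucleus cells. Cells were stained live at seeding with Hoechst33342, BioTracker Green Microtubule Cytoskeleton Dye, MitoTracker Red and Annexin V Alexa Fluor 680, then imaged after compound addition on a CQ1 microscope at 37°C and 5% CO2. Machine-learning gating in CellPathfinder separated Hoechst high-intensity objects from normal cells, divided normal cells by nuclear state (healthy, pyknosed, fragmented) and divided pyknosed cells into mitotic or apoptotic.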

[1] = 12 h, 1 µM, compound concentration 1 uM, replicate 1
[2] = 12 h, 1 µM, compound concentration 1 uM, replicate 2
[3] = 12 h, 10 µM, compound concentration 10 uM, replicate 1
[4] = 12 h, 10 µM, compound concentration 10 uM, replicate 2
[5] = 24 h, 1 µM, compound concentration 1 uM, replicate 1
[6] = 24 h, 1 µM, compound concentration 1 uM, replicate 2
[7] = 24 h, 10 µM, compound concentration 10 uM, replicate 1
[8] = 24 h, 10 µM, compound concentration 10 uM, replicate 2
[9] = 48 h, 1 µM, compound concentration 1 uM, replicate 1
[10] = 48 h, 1 µM, compound concentration 1 uM, replicate 2
[11] = 48 h, 10 µM, compound concentration 10 uM, replicate 1
[12] = 48 h, 10 µM, compound concentration 10 uM, replicate 2

Cl.Cl.OCCOCCN1CCN(C(c2ccccc2)c2ccc(Cl)cc2)CC1 (stereo not drawn) [HYDROXYZINE HYDROCHLORIDE]
Population Apoptotic (%) [1]: 34% | Population Fragmented Nuclei (%) [1]: 7% | Population Healthy Nuclei (%) [1]: 79% | Population Hoechst High Intensity Objects (%) [1]: 6% | Population Membrane Permeable-Phenotype (%) [1]: 0% | Population Mitochondria Different-Phenotype (%) [1]: 48% | Population Mitotic Cells (%) [1]: 66% | Population Normal (%) [1]: 93% | Population Pyknosed Nuclei (%) [1]: 13% | Population Tubulin-Different-Phenotype (%) [1]: 24% | Total Cell Count [1]: 394 | Population Apoptotic (%) [2]: 70% | Population Fragmented Nuclei (%) [2]: 5% | Population Healthy Nuclei (%) [2]: 84% | Population Hoechst High Intensity Objects (%) [2]: 9% | Population Mitochondria Different-Phenotype (%) [2]: 58% | Population Mitotic Cells (%) [2]: 29% | Population Normal (%) [2]: 90% | Population Pyknosed Nuclei (%) [2]: 9% | Population Tubulin-Different-Phenotype (%) [2]: 28% | Total Cell Count [2]: 362 | Population Apoptotic (%) [3]: 49% | Population Fragmented Nuclei (%) [3]: 8% | Population Healthy Nuclei (%) [3]: 71% | Population Hoechst High Intensity Objects (%) [3]: 11% | Population Membrane Permeable-Phenotype (%) [3]: 0% | Population Mitochondria Different-Phenotype (%) [3]: 71% | Population Mitotic Cells (%) [3]: 50% | Population Normal (%) [3]: 88% | Population Pyknosed Nuclei (%) [3]: 19% | Population Tubulin-Different-Phenotype (%) [3]: 65% | Total Cell Count [3]: 354 | Population Apoptotic (%) [4]: 68% | Population Fragmented Nuclei (%) [4]: 6% | Population Healthy Nuclei (%) [4]: 73% | Population Hoechst High Intensity Objects (%) [4]: 19% | Population Membrane Permeable-Phenotype (%) [4]: 1% | Population Mitochondria Different-Phenotype (%) [4]: 83% | Population Mitotic Cells (%) [4]: 31% | Population Normal (%) [4]: 80% | Population Pyknosed Nuclei (%) [4]: 20% | Population Tubulin-Different-Phenotype (%) [4]: 59% | Total Cell Count [4]: 327 | Population Apoptotic (%) [5]: 22% | Population Fragmented Nuclei (%) [5]: 10% | Population Healthy Nuclei (%) [5]: 78% | Population Hoechst High Intensity Objects (%) [5]: 2% | Population Membrane Permeable-Phenotype (%) [5]: 0% | Population Mitochondria Different-Phenotype (%) [5]: 34% | Population Mitotic Cells (%) [5]: 77% | Population Normal (%) [5]: 97% | Population Pyknosed Nuclei (%) [5]: 11% | Population Tubulin-Different-Phenotype (%) [5]: 22% | Total Cell Count [5]: 566 | Population Apoptotic (%) [6]: 43% | Population Fragmented Nuclei (%) [6]: 11% | Population Hoechst High Intensity Objects (%) [6]: 13% | Population Mitochondria Different-Phenotype (%) [6]: 41% | Population Mitotic Cells (%) [6]: 56% | Population Normal (%) [6]: 86% | Population Pyknosed Nuclei (%) [6]: 9% | Population Tubulin-Different-Phenotype (%) [6]: 17% | Total Cell Count [6]: 481 | Population Apoptotic (%) [7]: 29% | Population Fragmented Nuclei (%) [7]: 10% | Population Healthy Nuclei (%) [7]: 74% | Population Hoechst High Intensity Objects (%) [7]: 8% | Population Membrane Permeable-Phenotype (%) [7]: 0% | Population Mitochondria Different-Phenotype (%) [7]: 55% | Population Mitotic Cells (%) [7]: 70% | Population Normal (%) [7]: 91% | Population Pyknosed Nuclei (%) [7]: 15% | Population Tubulin-Different-Phenotype (%) [7]: 49% | Total Cell Count [7]: 472 | Population Apoptotic (%) [8]: 59% | Population Fragmented Nuclei (%) [8]: 8% | Population Healthy Nuclei (%) [8]: 71% | Population Hoechst High Intensity Objects (%) [8]: 22% | Population Mitochondria Different-Phenotype (%) [8]: 72% | Population Mitotic Cells (%) [8]: 40% | Population Normal (%) [8]: 77% | Population Pyknosed Nuclei (%) [8]: 19% | Population Tubulin-Different-Phenotype (%) [8]: 43% | Total Cell Count [8]: 383 | Population Apoptotic (%) [9]: 23% | Population Fragmented Nuclei (%) [9]: 14% | Population Healthy Nuclei (%) [9]: 79% | Population Hoechst High Intensity Objects (%) [9]: 1% | Population Membrane Permeable-Phenotype (%) [9]: 1% | Population Mitochondria Different-Phenotype (%) [9]: 19% | Population Mitotic Cells (%) [9]: 76% | Population Normal (%) [9]: 98% | Population Pyknosed Nuclei (%) [9]: 5% | Population Tubulin-Different-Phenotype (%) [9]: 14% | Total Cell Count [9]: 932 | Population Apoptotic (%) [10]: 46% | Population Hoechst High Intensity Objects (%) [10]: 3% | Population Membrane Permeable-Phenotype (%) [10]: 0% | Population Mitotic Cells (%) [10]: 53% | Population Normal (%) [10]: 96% | Population Pyknosed Nuclei (%) [10]: 6% | Population Tubulin-Different-Phenotype (%) [10]: 12% | Total Cell Count [10]: 676 | Population Apoptotic (%) [11]: 38% | Population Fragmented Nuclei (%) [11]: 14% | Population Healthy Nuclei (%) [11]: 76% | Population Hoechst High Intensity Objects (%) [11]: 6% | Population Membrane Permeable-Phenotype (%) [11]: 0% | Population Mitochondria Different-Phenotype (%) [11]: 45% | Population Mitotic Cells (%) [11]: 61% | Population Normal (%) [11]: 93% | Population Pyknosed Nuclei (%) [11]: 9% | Population Tubulin-Different-Phenotype (%) [11]: 35% | Total Cell Count [11]: 627 | Population Apoptotic (%) [12]: 60% | Population Fragmented Nuclei (%) [12]: 15% | Population Healthy Nuclei (%) [12]: 72% | Population Hoechst High Intensity Objects (%) [12]: 16% | Population Mitochondria Different-Phenotype (%) [12]: 53% | Population Mitotic Cells (%) [12]: 40% | Population Normal (%) [12]: 83% | Population Pyknosed Nuclei (%) [12]: 12% | Total Cell Count [12]: 539

Cc1ccc(OCC(O)C(C)NC(C)C)c2c1CCC2.Cl (stereo not drawn)
Population Apoptotic (%) [1]: 34% | Population Fragmented Nuclei (%) [1]: 6% | Population Healthy Nuclei (%) [1]: 81% | Population Hoechst High Intensity Objects (%) [1]: 5% | Population Membrane Permeable-Phenotype (%) [1]: 0% | Population Mitochondria Different-Phenotype (%) [1]: 54% | Population Mitotic Cells (%) [1]: 65% | Population Normal (%) [1]: 94% | Population Pyknosed Nuclei (%) [1]: 12% | Population Tubulin-Different-Phenotype (%) [1]: 40% | Total Cell Count [1]: 409 | Population Apoptotic (%) [2]: 45% | Population Fragmented Nuclei (%) [2]: 5% | Population Healthy Nuclei (%) [2]: 84% | Population Mitochondria Different-Phenotype (%) [2]: 65% | Population Mitotic Cells (%) [2]: 54% | Population Pyknosed Nuclei (%) [2]: 10% | Population Tubulin-Different-Phenotype (%) [2]: 22% | Total Cell Count [2]: 360 | Population Apoptotic (%) [3]: 43% | Population Fragmented Nuclei (%) [3]: 7% | Population Healthy Nuclei (%) [3]: 67% | Population Hoechst High Intensity Objects (%) [3]: 3% | Population Membrane Permeable-Phenotype (%) [3]: 0% | Population Mitochondria Different-Phenotype (%) [3]: 66% | Population Mitotic Cells (%) [3]: 56% | Population Normal (%) [3]: 96% | Population Pyknosed Nuclei (%) [3]: 25% | Population Tubulin-Different-Phenotype (%) [3]: 61% | Total Cell Count [3]: 247 | Population Fragmented Nuclei (%) [4]: 9% | Population Healthy Nuclei (%) [4]: 76% | Population Hoechst High Intensity Objects (%) [4]: 18% | Population Mitochondria Different-Phenotype (%) [4]: 79% | Population Normal (%) [4]: 81% | Population Pyknosed Nuclei (%) [4]: 14% | Population Tubulin-Different-Phenotype (%) [4]: 59% | Total Cell Count [4]: 323 | Population Apoptotic (%) [5]: 35% | Population Fragmented Nuclei (%) [5]: 6% | Population Healthy Nuclei (%) [5]: 80% | Population Hoechst High Intensity Objects (%) [5]: 3% | Population Membrane Permeable-Phenotype (%) [5]: 0% | Population Mitochondria Different-Phenotype (%) [5]: 38% | Population Mitotic Cells (%) [5]: 64% | Population Normal (%) [5]: 96% | Population Pyknosed Nuclei (%) [5]: 12% | Population Tubulin-Different-Phenotype (%) [5]: 25% | Total Cell Count [5]: 548 | Population Apoptotic (%) [6]: 28% | Population Fragmented Nuclei (%) [6]: 7% | Population Healthy Nuclei (%) [6]: 83% | Population Hoechst High Intensity Objects (%) [6]: 4% | Population Mitochondria Different-Phenotype (%) [6]: 45% | Population Mitotic Cells (%) [6]: 71% | Population Normal (%) [6]: 95% | Population Pyknosed Nuclei (%) [6]: 9% | Population Tubulin-Different-Phenotype (%) [6]: 17% | Total Cell Count [6]: 444 | Population Apoptotic (%) [7]: 46% | Population Fragmented Nuclei (%) [7]: 11% | Population Healthy Nuclei (%) [7]: 71% | Population Hoechst High Intensity Objects (%) [7]: 5% | Population Membrane Permeable-Phenotype (%) [7]: 1% | Population Mitochondria Different-Phenotype (%) [7]: 53% | Population Mitotic Cells (%) [7]: 53% | Population Normal (%) [7]: 94% | Population Pyknosed Nuclei (%) [7]: 17% | Population Tubulin-Different-Phenotype (%) [7]: 47% | Total Cell Count [7]: 334 | Population Apoptotic (%) [8]: 50% | Population Fragmented Nuclei (%) [8]: 9% | Population Healthy Nuclei (%) [8]: 78% | Population Hoechst High Intensity Objects (%) [8]: 11% | Population Membrane Permeable-Phenotype (%) [8]: 0% | Population Mitochondria Different-Phenotype (%) [8]: 60% | Population Mitotic Cells (%) [8]: 50% | Population Normal (%) [8]: 88% | Population Pyknosed Nuclei (%) [8]: 11% | Total Cell Count [8]: 399 | Population Apoptotic (%) [9]: 24% | Population Fragmented Nuclei (%) [9]: 12% | Population Healthy Nuclei (%) [9]: 79% | Population Hoechst High Intensity Objects (%) [9]: 3% | Population Membrane Permeable-Phenotype (%) [9]: 0% | Population Mitochondria Different-Phenotype (%) [9]: 28% | Population Mitotic Cells (%) [9]: 75% | Population Normal (%) [9]: 96% | Population Pyknosed Nuclei (%) [9]: 8% | Population Tubulin-Different-Phenotype (%) [9]: 14% | Total Cell Count [9]: 804 | Population Apoptotic (%) [10]: 26% | Population Fragmented Nuclei (%) [10]: 11% | Population Healthy Nuclei (%) [10]: 81% | Population Hoechst High Intensity Objects (%) [10]: 1% | Population Mitochondria Different-Phenotype (%) [10]: 27% | Population Mitotic Cells (%) [10]: 73% | Population Normal (%) [10]: 98% | Population Pyknosed Nuclei (%) [10]: 7% | Total Cell Count [10]: 660 | Population Apoptotic (%) [11]: 40% | Population Fragmented Nuclei (%) [11]: 10% | Population Healthy Nuclei (%) [11]: 74% | Population Hoechst High Intensity Objects (%) [11]: 5% | Population Membrane Permeable-Phenotype (%) [11]: 0% | Population Mitochondria Different-Phenotype (%) [11]: 48% | Population Mitotic Cells (%) [11]: 59% | Population Normal (%) [11]: 94% | Population Pyknosed Nuclei (%) [11]: 14% | Population Tubulin-Different-Phenotype (%) [11]: 43% | Total Cell Count [11]: 435 | Population Apoptotic (%) [12]: 34% | Population Fragmented Nuclei (%) [12]: 11% | Population Healthy Nuclei (%) [12]: 80% | Population Membrane Permeable-Phenotype (%) [12]: 1% | Population Mitochondria Different-Phenotype (%) [12]: 39% | Population Mitotic Cells (%) [12]: 66% | Population Pyknosed Nuclei (%) [12]: 8% | Population Tubulin-Different-Phenotype (%) [12]: 41% | Total Cell Count [12]: 611
